Test results reported in the RNAGym collection of RNA variant scans (doi:10.1002/anie.201605470).

B1: Osa-1-4 twister ribozyme (parent)
chain: CCGCCUAACACUGCCAAUGCCGGUCCCAAGCCCGGAUAAAAGUGGAGGGGGCGG

Variants of: B1
Assay: self-cleavage, relative activity (ratio to wild type); higher = more cleavage; co-transcriptional
How it was run: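 Relative activity is the fraction cleaved divided by that of the wild-type ribozyme. The library came from a DNA template for a 54-nucleotide Oryza sativa twister ribozyme, doped at the 48 positions downstream of the cleavage site with 97 % wild-type base and 1 % of each other base. After 2 h of in vitro transcription at 37 °C with co-transcriptional self-cleavage, the RNA was reverse-transcribed with a template-switching oligonucleotide, amplified by PCR and deep-sequenced, and reads with or without upstream sequence gave the cleavage status.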

Row | Variant | self-cleavage
1 | A10G C21G | 0.08
2 | A10G C21U | 0.89
3 | A10C C14U | 0.03
4 | A10C C14A | 0.02
5 | A10C C14G | 0.04
6 | A10C C33G | 0.02
7 | A10C C33A | 0.03
8 | A10C C33U | 0.04
9 | A10C A41C | 0.05
10 | A10C A41G | 0.11
11 | A10C A41U | 0.06
12 | A10G C11G | 0.12
13 | A10G C11U | 0.8
14 | A10G C11A | 0.38
15 | A10C C9A | 0.43
16 | A10C C9G | 0.07
17 | A10C C9U | 0.06
18 | A10G A36G | 0.86
19 | A10G A36C | 0.26
20 | A10G A36U | 0.94
21 | C9G G30U | 0.04
22 | C9G G30A | 0.02
23 | C9G G30C | 0.04
24 | A10C C52U | 0.11

Row | Variant | self-cleavage
25 | A10C C52A | 0.06
26 | A10C C52G | 0.11
27 | A10C G34U | 0.05
28 | A10C G34C | 0.03
29 | A10C G34A | 0.04
30 | A10C C21G | 0.01
31 | A10C C21U | 0.06
32 | A10C C21A | 0.04
33 | C9G U24G | 0.04
34 | C9G U24C | 0.1
35 | C9G U24A | 0.08
36 | A10C U37G | 0.11
37 | A10C U37C | 0.09
38 | A10C U37A | 0.11
39 | C9U U43C | 0.16
40 | C9U U43G | 0.4
41 | C9U U43A | 0.68
42 | A10G A17G | 0.64
43 | A10G A17C | 0.44
44 | A10G A17U | 0.85
45 | C9U G50C | 0.73
46 | C9U G50U | 0.86
47 | C9U G50A | 0.28
48 | C9U G35U | 0.59

Row | Variant | self-cleavage
49 | C9U G35C | 0.21
50 | C9U G35A | 0.53
51 | C9U G23A | 0.12
52 | C9U G23C | 0.03
53 | C9U G23U | 0.03
54 | C9G G47C | 0.06
55 | C9G G47A | 0.09
56 | C9G G47U | 0.07
57 | C9U G30U | 0.02
58 | C9U G30A | 0.02
59 | C9U G30C | 0.03
60 | A10G C20G | 0.09
61 | A10G C20A | 0.78
62 | A10G C20U | 0.81
63 | A10C C27G | 0.02
64 | A10C C27U | 0.02
65 | A10C C27A | 0.06
66 | C9U G22A | 0.68
67 | C9U G22C | 0.03
68 | C9U G22U | 0.26
69 | C9G G35U | 0.44
70 | C9G G35C | 0.16
71 | C9G G35A | 0.47
72 | C9G U37C | 0.94

Row | Variant | self-cleavage
73 | C9G U37A | 0.76
74 | C9G U37G | 0.92
75 | A10G A40U | 0.27
76 | A10G A40G | 0.34
77 | A10G A40C | 0.08
78 | C9G U12G | 0.11
79 | C9G U12C | 0.1
80 | C9G U12A | 0.13
81 | C9G G44U | 0.95
82 | C9G G44C | 1.04
83 | C9G G44A | 0.82
84 | A10C A8U | 0.04
85 | A10C A8G | 0.06
86 | A10C A8C | 0.15
87 | A10C G22A | 0.05
88 | A10C G22C | 0.02
89 | A10C G22U | 0.03
90 | A10G C15A | 0.17
91 | A10G C15G | 0.2
92 | A10G C15U | 0.14
93 | A10C G50C | 0.04
94 | A10C G50A | 0.11
95 | A10C G50U | 0.04
96 | A10C A16C | 0.09

Row | Variant | self-cleavage
97 | A10C A16G | 0.14
98 | A10C A16U | 0.08
99 | A10G A28U | 0.43
100 | A10G A28G | 0.15
101 | A10G A28C | 0.63
102 | C9U G44U | 0.69
103 | C9U G44C | 0.67
104 | C9U G44A | 0.76
105 | A10G C9G | 0.41
106 | A10G C9U | 0.77
107 | A10G C9A | 0.57
108 | C9U G47C | 0.02
109 | C9U G47A | 0.06
110 | C9U G47U | 0.06
111 | A10G C14A | 0.11
112 | A10G C14U | 0.28
113 | A10G C14G | 0.16
114 | C9G G51A | 0.23
115 | C9G G51C | 0.06
116 | C9G G51U | 0.12
117 | A10G A29G | 0.09
118 | A10G A29C | 0.05
119 | A10G A29U | 0.07
120 | C9G G34C | 0.3

Row | Variant | self-cleavage
121 | C9G G34A | 0.29
122 | C9G G34U | 0.12
123 | C9U G45U | 0.04
124 | C9U G45C | 0.03
125 | C9U G45A | 0.06
126 | A10C A29G | 0.03
127 | A10C A29U | 0.02
128 | A10C A29C | 0.02
129 | A10C G51A | 0.06
130 | A10C G51C | 0.02
131 | A10C G51U | 0.04
132 | A10C U18G | 0.24
133 | A10C U18C | 0.07
134 | A10C U18A | 0.08
135 | C9G G53U | 0.14
136 | C9G G53A | 0.48
137 | C9G G53C | 0.05
138 | C9U G51U | 0.11
139 | C9U G51A | 0.28
140 | C9U G51C | 0.04
141 | A10C G19C | 0.02
142 | A10C G19A | 0.04
143 | A10C G19U | 0.03
144 | C9U | 0.78

Row | Variant | self-cleavage
145 | A10C A38U | 0.08
146 | A10C A38G | 0.08
147 | A10C A38C | 0.07
148 | A10C G47A | 0.02
149 | A10C G47C | 0.02
150 | A10C G47U | 0.03
151 | C9U G49A | 0.06
152 | C9U G49U | 0.05
153 | C9U G49C | 0.04
154 | A10G A7G | 0.39
155 | A10G A7U | 0.09
156 | A10G A7C | 0.06
157 | A10G | 0.91
158 | A10C | 0.12
159 | A10C C32A | 0.02
160 | A10C C32U | 0.02
161 | A10C C32G | 0.02
162 | A10G A39C | 0.61
163 | A10G A39G | 0.82
164 | A10G A39U | 0.69
165 | C9G G42U | 0.05
166 | C9G G42C | 0.07
167 | C9G G42A | 0.11
